The record followed here is ChEMBL document CHEMBL3045605, “Synthesis and anticancer evaluation of novel 3,5-diaryl-thiazolo[4,5-d]pyrimidin-2-one derivatives” (2013).

Molecules are shown by their SMILES.

Holding throughout (type): functional
Assay [1] is described as follows: Anticancer activity against Homo sapiens (human) NCI-322M cells by SRB assay. The gist of the method:
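Five-dose NCI 60-cell-line panel testing at tenfold dilutions from 10−4 to 10−8 M, with growth read by sulforhodamine B protein staining. For each cell line: GI50 is the molar concentration giving half growth inhibition; TGI is total growth inhibition (cytostatic); LC50 is the molar concentration killing 50% of the initial cells (cytotoxic).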
On the technique in general: Sulforhodamine B stains cellular protein and so reports cell mass.

Another assay relates to M14. Briefly: Anticancer activity against Homo sapiens (human) M14 cells assessed as cell growth at 10 uM by SRB assay. The following applies: read-out: Activity. The gist of the method:
(§1)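 NCI 60-cell human tumour panel (nine cancer types) screened at one concentration, 10−5 M. Cell growth estimated by sulforhodamine B protein staining and reported as percent growth of treated cells relative to untreated controls.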

The test system of another assay is LOX IMVI. Briefly: Anticancer activity against Homo sapiens (human) LOXIMVI cells assessed as cell growth at 10 uM by SRB assay. The following applies: read-out: Activity. The gist of the method:
as §1

Another assay deals with Hs-578T. Briefly: Anticancer activity against Homo sapiens (human) Hs 578T cells by SRB assay. The gist of the method: (§2)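 NCI 60-line panel, five tenfold dilutions from 10−4 to 10−8 M, growth read by sulforhodamine B staining against untreated controls. From the dose–response per line: GI50 (molar concentration giving half growth inhibition), TGI (molar concentration giving total growth inhibition, cytostatic) and LC50 (molar concentration killing 50% of initial cells, cytotoxic).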

The subject of another assay is DU-145. Briefly: Anticancer activity against Homo sapiens (human) DU145 cells by SRB assay. The gist of the method:
as §2

Take `O=c1sc2c(Cl)nc(-c3ccccc3)nc2n1-c1ccccc1`: the GI50 – broadly, the concentration that inhibits growth by half – in assay [1] is 14.1 µM; in the assay with Hs-578T, 3.31 µM; in the assay on DU-145 it was 4.68 µM. The TGI was 58.9 µM in assay [1] (read-out: pTGI (converted)), 18.6 µM with Hs-578T (read-out: pTGI (converted)) and 23.4 µM in the assay with DU-145 (read-out: pTGI (converted)). For the same compound, the growth at 10 µM in the assay on M14 is 16%; with LOX IMVI, -44%. Also, the CC50 with DU-145 (read-out: pLC50 (the source's name) (converted)) was 81.3 µM.
